MT stabilizer – microtubule stabilizers in HeLa cells, primary screen, imaging, high-content imaging | % tubulin-high responders, % at 10 µM | 200,000 tested, 0.83% active | HeLa tubulin immunostaining HCS, 24 h; share of cells brighter than vehicle mean+2SD;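 active = plate Z-score above 3 for both tubulin-high and condensed-nucleus cell shares, with cell loss under 80%, at 10 µM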;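 also: anti alpha tubulin signal scored within the nucleus-defined area of each cell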
b-catenin transl – modulators of beta-catenin nuclear translocation, primary screen, imaging, HeLa cells, immunofluorescence, high-content | 190,000 tested, 0.3% active | nuclear translocation activity, % at 5 µM;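 active = nuclear translocation activity above 50% at 5 µM, with a well cell count of 50 or more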;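 also: per-cell ratio of nuclear to cytoplasmic median beta-catenin stain intensity; plate controls were DMSO negative control for no effect and GSK-3 inhibitor IX positive control for full effect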
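Assay system: human HeLa cells, native beta-catenin; doses: 5 µM primary, 0.02–20 µM confirmation; incubation: compound treatment 24 h, 37°C, 5% CO2; technique: fluorescence imaging of beta-catenin antibody stain plus DAPI; measure: % activation, nuclear-to-cytoplasmic median beta-catenin signal ratio per cell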
Yeast growth inh – growth inhibitors of yeast BB579 in restrictive medium, primary screen, yeast lifespan-shortening project, S. cerevisiae | OD615, 48 h | AID 804, 2007 | inhibition, % at 10 µM | 140,000 tested, 0.51% active;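 active = inhibition above a set limit, 3 SD over the mean compound inhibition, cut at about 44% in these data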
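System: Saccharomyces cerevisiae DeaD strain BB579, replicative lifespan model yeast. Buffer or medium: restrictive glucose-based CSMM-D medium. Doses: one dose, 10 µM compound with 0.25% DMSO. Timing: 4 h preincubation and 48 h exposure at 30 °C. Detection: turbidity as optical density at 615 nm. Benchmarks: amphotericin B 10 µg/mL, positive.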
HMGR II inh – inhibitors of E. faecalis class II HMGR, primary screen, biochemical, Enterococcus faecalis | HMG-CoA reductase (Enterococcus faecalis, mvaE) | purified E. faecalis HMGR, NADPH absorbance 340 nm kinetic | inhibition, % at 10 µM | 190,000 tested, 0.41% active | AID 1066, 2008;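 active = inhibition above a set limit, the median over all tested compounds plus 3 SD, cut at about 9.5% in these data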;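 also: enzyme runs in reverse so mevalonate oxidation gives rising NADPH absorbance; 0% = complete reaction with DMSO and 100% = background rate lacking mevalonate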
Yeast life ext – compounds extending yeast replicative lifespan, primary screen, S. cerevisiae, OD615. S. cerevisiae growth with nicotinamide; deaD strain in restrictive glucose medium. inhibition of the nicotinamide effect, % at 10 µM. 130,000 tested, 0.68% active. AID 775, 2007;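 active = inhibition above a set limit, placed 3 SD over the median of all compounds, cut at about 26% in these data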;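 also: 0% = nicotinamide-treated wells and 100% = cells grown without nicotinamide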
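assay system = DeaD-strain S. cerevisiae | measured by = absorbance at 615 nm | probe or stimulus = nicotinamide 1.5 mM | buffer or medium = CSMM-D glucose medium, restrictive | times = 48 h at 30 °C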
RAM inhibit – inhibitors of the yeast RAM network, primary screen, dse1pr::URA3 reporter, 5-FOA selection. 190,000 tested, 1.8% active. AID 868, 2007. inhibition, % at 50 µM. S. cerevisiae dse1pr::URA3 reporter, 5-FOA growth OD615, 2 d; analog-sensitive cbk1-as2 kinase mutant strain;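 active = inhibition above a set limit, 3 SD over mean compound inhibition, cut at about 8.4% in these data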;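 also: 0% = DMSO-only wells with no growth and 100% = 10 µM 1-NA-PP1 full growth; inhibition rescues growth on 5-FOA so higher OD means more RAM inhibition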
Active calls of the source: *; x = no result given; + = active, no number. Most compounds without a hit are left out; they make up all but 3.5% or so of the library.

SMILES | MT stabilizer | b-catenin transl | Yeast growth inh | HMGR II inh | Yeast life ext | RAM inhibit
CCN(CC)S(=O)(=O)c1cc(NS(=O)(=O)c2cccc(Cl)c2)ccc1C | 2 | -2 | -28 | -3 | 12 | 8
O=C(Nc1ccccc1)C1=C[C@@H](c2ccccc2)C[C@@H](OCc2ccc(CO)cc2)O1 | 1 | -1 | x | -1 | x | 9.9*
CCn1c(COc2ccccc2C)nnc1SCC(=O)N1CCN(c2ccccc2)CC1 | 4 | 2 | -8 | 0 | -16 | -2
COC(=O)C1=C(C)N(c2ccc(C)c(C)c2)/C(=C/c2ccco2)C1=O | 2 | 0 | x | -9 | x | 2
CCc1c(C)c(C#N)c2nc3ccccc3n2c1Cl | 9 | -2 | 18 | -1 | 28* | 6
Cc1cc(N2C(=O)CC(Cc3ccccc3)C2=O)no1 (stereo not drawn) | 1 | -2 | -9 | -3 | + | 4
CSc1ccccc1Sc1cc(C(=O)O)c2ccccc2n1 | 3 | -1 | -4 | 0 | -1 | -1
CCNC(=O)CC1C(=O)N(c2ccc(OC)cc2)C(=O)N1Cc1ccc(OC)cc1 (stereo not drawn) | 4 | 2 | -41 | -2 | -13 | 4
CN(C)c1ccc(/C=N/NC(=O)CCc2nc3ccccc3[nH]2)cc1 | x | -1 | x | x | x | x
Cc1cc(C)n2nc(SCCCC(=O)c3ccc(F)cc3)nc2n1 | 2 | 1 | x | -9 | x | 2
CC(C)/C(=N\NS(=O)(=O)c1ccc(Br)cc1)c1cccs1 | 2 | 0 | x | 0 | x | 1
O=C(NCC1CCCN(C(=O)NCc2ccccc2)C1)c1ccc2c(c1)OCO2 (stereo not drawn) | 2 | 1 | x | 0 | x | 0
CCCOP(=O)(c1ccc(N(C)C)cc1)C(Nc1ccccc1)c1ccc(C)cc1 (stereo not drawn) | x | -2 | x | x | x | x
Cc1ccccc1C(=O)NC1CCN(C(=O)Nc2ccccc2Cl)CC1 | 1 | -1 | x | -1 | x | -1
S=c1nc(-c2ccccc2)[nH]c2ccc(Br)cc12 | x | -1 | x | x | x | x
Cc1cc(C)c2nc(SCC(=O)N3CC(=O)Nc4ccccc43)c(C#N)cc2c1 | 10 | 44 | -29 | -1 | x | 4
Cc1cc2nc(-c3ccc(SCC(=O)NC(C)C)nc3)[nH]c2cc1C | 5 | 2 | x | -4 | x | 0
CCCCN(CCCC)C(=S)N/N=C/c1c(C)[nH]n(-c2ccccc2)c1=O | 4 | 4 | 78* | -3 | -12 | 3
COc1ccccc1C(=O)N1CCN(c2cccc(C(F)(F)F)c2)CC1 | 35* | 88* | -70 | 3 | -10 | 3
COc1ccc(NC(=O)CSc2nnc(-c3ccccc3Cl)n2Cc2ccco2)c(OC)c1 | 2 | 1 | -17 | -2 | -10 | -1
Cc1onc(-c2c(Cl)cccc2Cl)c1C(=O)N1CCN(c2ccccc2)CC1 | 21* | 0 | x | 6 | x | 1
COc1ccc(/C=N/NC(=O)c2nc(-c3ccccc3)cc(-c3ccccc3)n2)cc1OC | 4 | 4 | -17 | -1 | -2 | 10*
Cn1nnnc1SCC(=O)Nc1cc(S(=O)(=O)N2CCCC2)ccc1Cl | 2 | -2 | x | -8 | x | 0
Cc1cccc(Cn2cc(/C=C/[N+](=O)[O-])c3ccccc32)c1 | 3 | 4 | -32 | 5 | 25 | 11*
Cn1c(=O)n(C)c2cc([N+](=O)[O-])c(N3CCN(CCO)CC3)cc21 | 4 | -4 | x | -1 | x | 1
SMILES | MT stabilizer | b-catenin transl | Yeast growth inh | HMGR II inh | Yeast life ext | RAM inhibit
CCCCOC(=O)c1ccc(NC(=O)CSC2=Nc3ccccc3C3CC=NN23)cc1 (stereo not drawn) | 2 | -8 | -21 | 0 | -12 | 8.4*
COc1ccc(NC(=O)CN(c2ccc([N+](=O)[O-])cc2)S(=O)(=O)c2ccccc2)cc1 | 14* | 3 | -21 | 1 | 0 | 5
CC1(C)COC(/C=C/c2cccc([N+](=O)[O-])c2)=N1 | 24* | 8 | x | 3 | x | 1
Cc1cc(C)c2c(N=NN3CCOCC3)[nH]nc2n1 | 4 | 1 | 66* | -2 | -4 | -1
O=C(CSc1nnc(-c2n[nH]c3ccccc23)n1-c1ccccc1)Nc1cccc(Cl)c1 | 5 | 0 | -47 | 1 | 7 | 8.8*
COc1cc(/C=C/C(=O)c2c(O)cc(C)oc2=O)cc(OC)c1O | 2 | x | -17 | 3 | 56* | 0

Screening data deposited in PubChem by several laboratories.
